Experimental data reported in ChEMBL document CHEMBL3352257, “In silico design of novel 2H-chromen-2-one derivatives as potent and selective MAO-B inhibitors” (Eur J Med Chem, 2015).

Assays:
Assay type in all cases: tissue-based
[1] = biological target: T1, Amine oxidase [flavin-containing] B (Rattus norvegicus, UniProt P19643); test: Inhibition of Sprague-Dawley rat MAO-B in brain mitochondrial homogenate assessed as 4-hydroxyquinoline by spectrophotometric method
T1 sequence (P19643 whole entry): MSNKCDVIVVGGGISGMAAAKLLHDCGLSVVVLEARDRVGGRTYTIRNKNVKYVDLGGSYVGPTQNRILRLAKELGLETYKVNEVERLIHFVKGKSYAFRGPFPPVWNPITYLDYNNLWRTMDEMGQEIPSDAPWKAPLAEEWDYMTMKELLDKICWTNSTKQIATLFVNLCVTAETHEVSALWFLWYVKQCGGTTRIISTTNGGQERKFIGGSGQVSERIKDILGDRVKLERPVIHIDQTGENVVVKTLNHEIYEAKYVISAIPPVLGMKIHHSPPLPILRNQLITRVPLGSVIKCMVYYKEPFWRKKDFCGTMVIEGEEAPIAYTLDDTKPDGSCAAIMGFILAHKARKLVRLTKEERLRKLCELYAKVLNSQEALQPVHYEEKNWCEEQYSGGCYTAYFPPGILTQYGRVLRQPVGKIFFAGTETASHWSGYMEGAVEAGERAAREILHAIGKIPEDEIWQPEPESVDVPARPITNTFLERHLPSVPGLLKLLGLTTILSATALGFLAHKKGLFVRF

[2] = biological target: T2, MAO-A (amine oxidase [flavin-containing] A) (Rattus norvegicus, UniProt P21396); test: Inhibition of Sprague-Dawley rat MAO-A in brain mitochondrial homogenate assessed as 4-hydroxyquinoline at 10 uM by spectrophotometric method
T2 sequence (P21396 whole entry): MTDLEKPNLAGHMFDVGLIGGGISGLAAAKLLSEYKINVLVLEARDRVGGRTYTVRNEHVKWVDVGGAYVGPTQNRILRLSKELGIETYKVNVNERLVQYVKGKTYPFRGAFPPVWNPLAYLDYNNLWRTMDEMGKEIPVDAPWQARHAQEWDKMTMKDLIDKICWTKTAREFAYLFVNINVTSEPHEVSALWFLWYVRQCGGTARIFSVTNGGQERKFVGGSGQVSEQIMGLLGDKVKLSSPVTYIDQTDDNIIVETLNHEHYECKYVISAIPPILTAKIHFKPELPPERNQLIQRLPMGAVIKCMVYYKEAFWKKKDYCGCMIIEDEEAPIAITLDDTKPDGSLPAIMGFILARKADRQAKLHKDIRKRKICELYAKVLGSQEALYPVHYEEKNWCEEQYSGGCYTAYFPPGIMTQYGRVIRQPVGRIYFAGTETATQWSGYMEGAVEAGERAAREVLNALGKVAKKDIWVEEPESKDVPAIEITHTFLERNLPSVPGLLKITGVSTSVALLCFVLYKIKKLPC
Summary of the method: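 Crude mitochondrial fraction from male Sprague-Dawley rat brain (200-250 g) was used at 1 mg/mL and pretreated with (-)-L-deprenyl 250 nM to isolate MAO-A. Compound was given at 10 μM in DMSO (final 5% v/v) with a 5 min preincubation. Kynuramine was added at 90 μM (KM), and 4-hydroxyquinoline formation was read at 314 nm for 5 min. Values are means of 2-3 independent experiments.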

[3] = biological target: T3, Amine oxidase [flavin-containing] A (Rattus norvegicus, UniProt P21396); test: Inhibition of Sprague-Dawley rat MAO-A in brain mitochondrial homogenate assessed as 4-hydroxyquinoline by spectrophotometric method
T3 sequence (P21396 whole entry): T2 sequence (P21396 whole entry)
Summary of the method: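 The MAO-A source was a crude male Sprague-Dawley rat brain mitochondrial fraction (1 mg/mL), pretreated with (-)-L-deprenyl 250 nM. Compound in DMSO (final 5% v/v) was preincubated for 5 min, then kynuramine was added at 90 μM (KM). 4-Hydroxyquinoline formation was monitored at 314 nm for 5 min.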

IC50 [1] [nM] | inhibition at 10 µM [2] [%] | IC50 [3] [nM] | Compound
31600 |  |  | O=C(O)COc1cc(=O)oc2cc(OCc3cccc(Cl)c3)ccc12
32.4 | 22 |  | O=c1cc(CCBr)c2ccc(OCc3cccc(Cl)c3)cc2o1
15.1 |  | 4270 | NC(=O)CCc1cc(=O)oc2cc(OCc3cccc(Cl)c3)ccc12
1200 | 13 |  | O=C(O)CCc1cc(=O)oc2cc(OCc3cccc(Cl)c3)ccc12
12.9 | 3 |  | O=c1cc(CCCl)c2ccc(OCc3cccc(Cl)c3)cc2o1
398 |  | 5750 | O=C(CCl)Nc1cc(=O)oc2cc(OCc3cccc(Cl)c3)ccc12
100000 |  |  | O=C(O)c1cc(=O)oc2cc(OCc3cccc(Cl)c3)ccc12
49 |  | 95.5 | NC(=O)CNc1cc(=O)oc2cc(OCc3cccc(Cl)c3)ccc12
7.41 |  | 4680 | O=c1cc(CCO)c2ccc(OCc3cccc(Cl)c3)cc2o1
3800 | 1 |  | O=c1cc(CCN2CCCCC2)c2ccc(OCc3cccc(Cl)c3)cc2o1
31600 |  |  | CCNC(=O)Nc1cc(=O)oc2cc(OCc3cccc(Cl)c3)ccc12
28.8 | 22 |  | N#CCCc1cc(=O)oc2cc(OCc3cccc(Cl)c3)ccc12
